In the array DNA melting data of Ke et al. (doi:10.1101/2024.01.08.574731):

Experiments:
[1] = folding enthalpy; higher = less favourable; fluorescence melt of hairpins on a sequencing array, two-state fit; details: sodium 0.088 M
How it was run: (§1)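 Folding enthalpy and melting temperature come from bootstrapped two-state fits to Cy3 fluorescence of library hairpins carrying annealed Cy3 and quencher oligos on a sequenced MiSeq flow cell. Imaging was done in 50 mM Na-HEPES pH 8.0, 25 mM NaCl, stepping by 2.5 °C up to 60 °C, and signals were normalised to pre-quench Cy3 and to control constructs. Results of four replicates were combined by inverse variance, and fitted temperatures were raised by 9.35 °C to match UV melts.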

[2] = melting temperature; fluorescence melt of hairpins on a sequencing array, two-state fit, raised by 9.35 °C to match UV melts; details: sodium 0.088 M
How it was run: as §1

Sequence	folding enthalpy [1] [kcal/mol]	Tm [2] [°C]
GTCACTCGAAAGAGGGAC (((.(((....))).)))	-50.4	60.9
GATCCGCCGACGGATC ((((((....))))))	-38	58.3
GCAGTCGAAAGACCTTGC ((((((....)))..)))	-13.3	33.8
GACCACGAAAGTGGGTC ((((((....))).)))	-13.7	60.1
GATCCACACTTGGATC ((((((....))))))	-41.1	52.1
GTCGAGCGAAAGCTGAC (((.(((....))))))	-20	57.7
GCTTAGGGAAACTTAAGC (((((.(....).)))))	-30	37.9
GAGAGCCGAAAGGCGCTC (((.(((....))).)))	-22.9	67.8
GATTGTACGAAAGTAATC (((..(((....))))))	-18.7	28.1
GTGGCCGAAAGGCCCAC ((((((....))).)))	-10.5	57.5
GATCAACATGTTGATC ((((((....))))))	-56.2	54.7
GATCATAATCATGATC ((((((....))))))	-32.1	46.2
GTAAGCGAAAGCTGTAC ((((((....))).)))	-15.7	43
GGGGCTGGAAACGGCTCC ((.((.(....).)).))	-38.7	48.6
GTCAACGAAAGTTATGAC ((((((....)))..)))	-20.5	33.1
GATCGGTCACCCGATC ((((((....))))))	-31.4	56.4
GCGGTGCGAAAGCAGGGC ((..(((....)))..))	-20.5	55.2
GCTTGGCGAAAGCGATGC ((.(.((....)).).))	-14.3	45
GCGCACGAAAGTGCTCGC ((((((....)))..)))	-13.5	48.4
GAGTGCGGAAACACACCC (.(((.(....).))).)	-15.5	28.1
GACGCCGGAAACGACGTC ((((.((....)).))))	-44.8	57.5
GGGTTTCCGAAAGGACCC (((..(((....))))))	-19.3	40.6
GCAGGAGAAATCCTGC ((((((....))))))	-36.1	61.1
GCTTCAGGAAACTGAGGC ((.((((....)))).))	-37.3	47.7

Sequence	folding enthalpy [1] [kcal/mol]	Tm [2] [°C]
GGAATCGAAAGATTCTCC ((((((....)))..)))	-13.5	44.4
GTCATATCGAAAGATGAC (((..(((....))))))	-26.1	37.1
TCCAAGAAATTGGA (((((....)))))	-10.5	31.2
GAGGCAGGAAACCGCCTC (((((.(....).)))))	-33.2	54.9
GCCTAGCGAAAGCGAAGC ((.(.((....)).).))	-16.1	41.9
GGACTAGGAAACCAGTCC (((((.(....).)))))	-31	44.8
GCCATCGAAAGATAGGC ((((((....))).)))	-30.3	50.1
GCCGCCGAAAGGCTGGGC ((((((....)))..)))	-20.4	64.8
GAGACAGGAAACTGTCTC (((((((....)))))))	-49.7	60.1
GCGGCTTCCGC ((((...))))	-25.9	57.8
GCGAGGGATCGC ((((....))))	-16.6	52.1
GGAGCCACGAAAGTGTCC (((..(((....))))))	-8.88	28.5
GCATGGTCGAAAGACTGC (((..(((....))))))	-18.1	39.8
GTGGCCGAAAGGCCCCAC ((((((....)))..)))	-5.99	38.1
GTTTGTGGAAACACAAAC (((((((....)))))))	-46.4	58.4
GGCATAGAAATATGCC ((((((....))))))	-42.2	55.4
GTAATCGGAAACGGTTAC ((((.((....)).))))	-33.2	46.7
GGCTTAGGAAACTGAGCC ((((.((....)).))))	-44.6	50.4
GCGATACTCGC ((((...))))	-22.8	49.3
GGCGTAGGAAACTGCGTC (.((.((....)).)).)	-19.5	44.1
GAGGCTGCGAAAGCACTC (((..(((....))))))	-11.2	34.3
GGCATGCGAAAGCAGCC (((.(((....))))))	-21.6	64.3
GATTATGCGAAAGCAATC (((..(((....))))))	-9.91	23.4
AAGTTGAAAAACTT (((((....)))))	-10.6	35.4

Sequence	folding enthalpy [1] [kcal/mol]	Tm [2] [°C]
GTAGGCGAAAGCCTCTAC ((((((....)))..)))	-8.87	36.4
GCGGGCGAAAGCCGACGC ((((((....)))..)))	-19.9	61.9
GGAGAAGGAAACTTTTCC (((.(((....))).)))	-26.2	31.1
GGTAAACGAAAGTTGACC (((.(((....))).)))	-36.3	49.4
GCTAGAGGAAACCCTAGC (((((.(....).)))))	-31.2	41.4
GCTTTGCGAAAGCATCGC ((..(((....)))..))	-13.7	48.7
GGTAACGAAAGTTGCACC ((((((....)))..)))	-14.1	35.1
GATTAGGGAAACTTAATC (((((.(....).)))))	-17.3	29.1
GCGTATGGAAACGTACGC (((((.(....).)))))	-48	54.7
CGACCGGAAACGGCGTCG ((((((....)))..)))	-18.1	50.2
GGTTACGAAAGTATTACC ((((((....)))..)))	-15.2	29.6
GCCACCGCGAAAGCGGGC (((..(((....))))))	-7.35	47.5
GATCACCACTGTGATC ((((((....))))))	-43.5	56.1
GGCCGCACGAAAGTGGCC (((..(((....))))))	-26.5	58.9
GCTGTCGGAAACAACAGC (((((.(....).)))))	-26.9	46
GGAGGTGGAAACACTTCC (((.(((....))).)))	-35.2	48.2
GATCCTAAATAGGATC ((((((....))))))	-35.8	49.2
GCGGGGCCCGC ((((...))))	-34.8	63.3
TTCCAGAAATGGAA (((((....)))))	-9.36	31
GATAACGAAAGTTATC ((((((....))))))	-32.9	53.9
GCAACGCGAAAGCTTTGC ((((.((....)).))))	-27.4	55.5
GCTGTCGAAAGACTTAGC ((((((....)))..)))	-19.9	43
GACGGCGAAAGCCAGGTC ((((((....)))..)))	-16.5	46.6
TCGGGGAAACCCGA (((((....)))))	-22.8	53.3

Sequence	folding enthalpy [1] [kcal/mol]	Tm [2] [°C]
GCGGATTCCGC ((((...))))	-24.9	54.3
GATCAGCGTCTGATC ((((((...))))))	-38.8	49.9
GAGCACGAAAGTGATCTC ((((((....)))..)))	-23.7	57.1
GCAGAGCGAAAGCACAGC ((.(.((....)).).))	-15.6	42.9
GAGTCTCCGAAAGGACTC (((..(((....))))))	-21.8	39
GATCTGTCACCAGATC ((((((....))))))	-39.4	49.4
GATCGTTATAACGATC ((((((....))))))	-40.1	56.7
GTAGGTCGAAAGACGTAC (((.(((....))).)))	-36.2	51.7
GATCGCTACGGCGATC ((((((....))))))	-40.5	67.8
GACGGTGCGAAAGCAGTC (((..(((....))))))	-16.9	39.9
GAATGCGAAAGCACATTC ((((((....)))..)))	-13.2	31.3
GAGCGAGGAAACTCGTTC ((.((((....)))).))	-27	48.8
GAGGGACCGAAAGGTCTC (((..(((....))))))	-11.6	38.3
GTTGCCGGAAACAGCAAC (((((.(....).)))))	-27.4	46.9
GCGATGCGAAAGCCGCGC (((..((....))..)))	-27.7	64.7
GATCGTGGACACGATC ((((((....))))))	-40.2	65.6
GTTCAGGGAAACCCGAAC ((((.((....)).))))	-31.7	42.3
GCGTACGCGAAAGCGCGC (((..(((....))))))	-16.8	58.5
GATCGCCCAGCGATC ((((((...))))))	-32.1	67.4
GGAAAGAAATTTCC (((((....)))))	-18.9	29.5
GATCAGTAATCTGATC ((((((....))))))	-36	48.6
